Experimental data from different studies.
Each line is one published result; the experiments were not run side by side.

SMILES | tested on | assay | setting | measurement | value
C[C@@H](Oc1cc(-c2cnn(C3CCNCC3)c2)cnc1N)c1c(Cl)ccc(F)c1Cl | KARPAS-299 | cell growth or viability, MTT | 0.2 µg/mL, 72 h | inhibition | 75.5%
COc1cc(Nc2nccc(-c3cnn4nc(OC)ccc34)n2)cc(C(F)(F)F)c1 | HEC-1-A | cell growth or viability, ATP luminescence | – | IC50 | 1000 nM
COc1ccc(Sc2ccc(OC)c(OC)c2OC)cc1 | – | tubulin polymerisation, inhibitor, absorbance | pH 6.6 | IC50 | 16000 nM
C=CS(=O)(=O)Nc1ccc(CCn2cc(C[C@@]3(O)C[C@@H]4c5cc(OCc6cc(C)cc(C)c6)c(OCc6cc(C)cc(C)c6)cc5CCN4[C@@H](C)C3)nn2)cc1 | ASPC1 | cell growth or viability, MTT | – | IC50 | 1880 nM
CC(C)C[C@H](NC(=O)[C@H](Cc1ccccc1)NC(=O)c1cnccn1)B(O)O | RERF-LC-MS | cell growth or viability, ATP luminescence | – | IC50 | 20 nM
COc1ccc([S+]([O-])c2ccc(C)cc2)c(OC)c1OC (stereo not shown) | – | tubulin polymerisation, inhibitor, absorbance | pH 6.6 | IC50 | > 40000 nM
Cc1cc(C)cc(COc2cc3c(cc2OCc2cc(C)cc(C)c2)C2CC(O)(Cc4cn(CCCCCCNc5cccc6c5C(=O)N(C5CCC(=O)NC5=O)C6=O)nn4)CC(C)N2CC3)c1 (stereo not shown) | ASPC1 | cell growth or viability, MTT | – | IC50 | 1080 nM
COc1ccc([S+]([O-])c2ccccc2)c(OC)c1OC (stereo not shown) | – | tubulin polymerisation, inhibitor, absorbance | pH 6.6 | IC50 | > 40000 nM
Cc1cc(Nc2ncc(Cl)c(Nc3ccccc3S(=O)(=O)C(C)C)n2)c(OC(C)C)cc1C1CCNCC1 | KARPAS-299 | cell growth or viability, MTT | 5 µg/mL, 72 h | inhibition | 97.7%
C=CS(=O)(=O)Nc1ccc(Cn2cc(C[C@@]3(O)C[C@@H]4c5cc(OCc6cc(C)cc(C)c6)c(OCc6cc(C)cc(C)c6)cc5CCN4[C@@H](C)C3)nn2)cc1 | ASPC1 | cell growth or viability, MTT | – | IC50 | 823 nM
